Experimental data from ChEMBL document CHEMBL1124284, “Design of novel inhibitors of aminopeptidases. Synthesis of peptide-derived diamino thiols and sulfur replacement analogues of bestatin” (J Med Chem, 1988).

Assay: Inhibition of partially purified soluble aminopeptidase from rat brain
Details: read-out: I50
How it was run: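 Enzyme from whole fresh Sprague-Dawley rat brain: homogenized in ice-cold 50 mM Tris-HCl pH 7.4 with 1 mM DTT and 0.01 mM ZnCl2, soluble supernatant taken after 80000g spin, 40–70% ammonium sulfate cut, dialyzed. About 30 μg protein started the reaction with leucine p-nitroanilide (final 100 μM), up to 1 h at 37 °C or room temperature. Released p-nitroaniline read at 550 nm.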

Structure (SMILES)	IC50 [nM]
CC(C)C[C@@H](NC(=O)[C@H](Cc1ccccc1)NCCS)C(=O)O	240000
CC(C)CCNCC(S)[C@H](N)CC(C)C (stereo in doubt; 60)	2500
CC(C)CCNCC(S)[C@@H](N)Cc1ccccc1 (stereo in doubt; 53)	300
CC(C)C[C@H](NC(=O)C(S)[C@@H](N)Cc1ccccc1)C(=O)O (stereo partly drawn)	1600
CC(C)CCNCC(S)[C@H](N)Cc1ccccc1 (stereo in doubt; 58)	600
N[C@H](CS)Cc1ccccc1	39
CC(C)C[C@H](NC(=O)C(S)[C@H](N)Cc1ccccc1)C(=O)O (stereo in doubt; 78)	10000
CC(C)CCNCC(S)[C@H](N)Cc1ccccc1 (stereo in doubt; 57)	3100
CC(C)CCNCC(S)[C@H](N)CC(C)C (stereo in doubt; 59)	7500
CC(C)C[C@H](NCC(S)[C@@H](N)Cc1ccccc1)C(=O)O (stereo in doubt; 70)	4400
N[C@@H](CS)Cc1ccccc1	6900
CC(C)C[C@@H](NC(=O)[C@H](Cc1ccccc1)NCC(O)[C@@H](N)Cc1ccccc1)C(=O)O (stereo partly drawn)	580
CC(C)C[C@H](NC(=O)C(S)[C@H](N)Cc1ccccc1)C(=O)O (stereo in doubt; 79)	220

Continued by falling IC50, values first:

IC50 [nM]	Structure (SMILES)
220	CC(C)C[C@H](NCC(S)[C@@H](N)Cc1ccccc1)C(=O)O (stereo in doubt; 71)
170	CC(C)C[C@H](NC(=O)[C@@H](O)[C@H](N)Cc1ccccc1)C(=O)O [UBENIMEX]
81	CC(C)CCNCC(S)[C@@H](N)CC(C)C (stereo in doubt; 55)
34	CC(C)C[C@H](NCC(S)[C@@H](N)CC(C)C)C(N)=O (stereo partly drawn)
33	CC(C)C[C@H](NCC(S)[C@@H](N)Cc1ccccc1)C(N)=O (stereo partly drawn)
29	CC(C)CCNCC(S)[C@@H](N)CC(C)C (stereo in doubt; 56)
20	CC(C)CCNCC(S)[C@@H](N)Cc1ccccc1 (stereo in doubt; 54)
10	CC(C)C[C@H](N)CS
4	CC(C)C[C@@H](NC(=O)[C@H](Cc1ccccc1)NCC(S)[C@@H](N)CC(C)C)C(=O)O (stereo partly drawn)
1	CC(C)C[C@@H](NC(=O)[C@H](Cc1ccccc1)NCC(S)[C@@H](N)Cc1ccccc1)C(=O)O (stereo partly drawn)
